Results: publication PMC4230322 (Biochemistry, 2014)
Values joined by “and” are separate entries in the source; they are usually repeats but may differ in a detail not shown here. Equal entries are not always repeated.

What was measured:
SULT1A1 [1] = biological target: T1, SULT1A1 (Homo sapiens, UniProt P50225); test: Equilibrium binding of TAM and 1-HP to SULT1A1 forms E, E·PAP, E·
How it was run: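 Acceptor titrated into SULT1A1 (0.05–10 μM dimer) with PAP 0–500 μM, MgCl2 5.0 mM, NaPO4 (25 or 50 mM), pH 7.2, 25 ± 2 °C. Intrinsic fluorescence read at λex 290 nm, λem 345 nm. Free enzyme had no PAP; 0.50 mM PAP saturates both sites; singly bound form used 9.0 μM dimer with 9.0 μM PAP. Biphasic phases fitted separately. Triplicates averaged; least-squares single-site fit.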

SULT1A1 [2] = biological target: T1, SULT1A1; test: Initial rate of 1-HP sulfonation by SULT1A1; format: biochemical
How it was run: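 Recombinant SULT1A1 at 1.0 nM dimer with MgCl2 5.0 mM and NaPO4 50 mM, pH 7.2, 25 ± 2 °C. Reactions started with PAPS: 2.0 μM saturates both sites, 0.30 μM only the first. Acceptor 8.0–200 nM. Product fluorescence read at λex 320 nm, λem 380 nm. […]. Duplicates; weighted least-squares fit in double-reciprocal form.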

SULT1A1 [3] = biological target: T1, SULT1A1; test: Equilibrium binding of PAPS to SULT1A1; conditions: for Kd: pH 7.2, 25 °C
How it was run: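 Human SULT1A1, codon-optimised, expressed in E. coli BL21(DE3) with a His/GST/MBP tag, then tag-cleaved. PAPS titrated into enzyme with MgCl2 5.0 mM and NaPO4 50 mM, pH 7.2, 25 ± 2 °C. Intrinsic fluorescence read at λex 290–295 nm, λem 345 nm. Dimer 0.05 μM for high-affinity Kd; 3.0 μM for first-site stoichiometry and low-affinity phase; 475 μM for full-site, at λex 297 nm. Triplicates averaged; single-site-per-dimer fit.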

SULT1A1 [4] = biological target: T1, SULT1A1; conditions: PAP bound to SULT1A1, in favor of pore closure; cited from earlier work
SULT1A1 [5] = biological target: T1, SULT1A1; test: Pre-steady-state PAPS binding; conditions: for Kd: read-out: koff/kon
How it was run: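 Stopped-flow, excitation 290 nm, emission above 330 nm. Enzyme solution (MgCl2 5.0 mM, NaPO4, pH 7.2, 25 ± 2 °C) mixed 1:1 with PAPS solution. High-affinity site: 30 nM dimer. Low-affinity site: 2.0 μM dimer pre-equilibrated with PAPS, then mixed with higher PAPS. Pseudo-first-order; three curves per concentration (each 8–10 shots) at four PAPS levels. Single-exponential kobs; kon from slope, koff from intercept.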

SULT1A1 [6] = biological target: T1, SULT1A1; test: Initial rate kinetics of TAM sulfation; format: biochemical
[7] = acceptor binding to E (no nucleotide), pH 7.2, 25 °C
[8] = acceptor binding to E·(PAP)2 (TAM: PAP 0.50 mM; 1-HP: PAP 2.0 µM)
[9] = 1-HP as substrate, E·PAP form, [PAPS] 0.30 μM
[10] = high-affinity PAPS binding site, pH 7.2, 25 °C
[11] = low-affinity PAPS binding site, dimer pre-equilibrated with PAPS

T1 sequence (P50225 whole entry): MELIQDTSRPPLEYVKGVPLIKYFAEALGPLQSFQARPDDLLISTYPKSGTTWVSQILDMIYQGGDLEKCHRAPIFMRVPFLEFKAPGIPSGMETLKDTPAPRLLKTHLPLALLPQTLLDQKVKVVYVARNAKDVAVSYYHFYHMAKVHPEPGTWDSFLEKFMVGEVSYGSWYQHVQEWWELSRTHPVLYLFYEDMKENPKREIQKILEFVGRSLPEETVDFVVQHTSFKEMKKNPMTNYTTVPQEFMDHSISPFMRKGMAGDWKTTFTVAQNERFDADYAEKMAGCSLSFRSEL

Oc1ccc2ccc3cccc4ccc1c2c34 [1-HP, 1-hydroxypyrene]
Kd (SULT1A1 [1]; [7]): 8 µM
Kd (SULT1A1 [1]; [8]): 0.025 µM
kcat (SULT1A1 [2]; 1-HP as substrate, E·(PAP)2 form, [PAPS] 2.0 μM): 1000 (60) s^–1
Km (SULT1A1 [2]; [9]): 0.041 µM
kcat (SULT1A1 [2]; [9]): 130 (20) s^–1
effect of PAPS occupancy on Km (SULT1A1 [2]; 1-HP sulfonation): not affected by PAPS occupancy
increase in kcat, doubly vs singly occupied enzyme (SULT1A1 [2]; 1-HP sulfonation): ~8 fold
increase in turnover of each subunit, doubly vs singly occupied enzyme (SULT1A1 [2]; 1-HP sulfonation): 4 times

Nc1ncnc2c1ncn2[C@@H]1O[C@H](COP(=O)(O)O)[C@@H](O)[C@H]1O [AMP, Adenosine monophosphate]
binding to SULT1A1 (SULT1A1 [3]; used in control titrations for inner-filter correction): does not bind SULT1A1

Nc1ncnc2c1ncn2[C@@H]1O[C@H](COP(=O)(O)O)[C@@H](OP(=O)(O)O)[C@H]1O [PAP, 3′,5′-diphosphoadenosine]
isomerization equilibrium constant, Kiso (SULT1A1 [4]): 26

Nc1ncnc2c1ncn2[C@@H]1O[C@H](COP(=O)(O)OS(=O)(=O)O)[C@@H](OP(=O)(O)O)[C@H]1O [PAPS, 3′-phosphoadenosine 5′-phosphosulfate]
kon for the first site, aggregate value halved (SULT1A1 [5]; corrected for two subunits able to bind the first ligand): 1.0 μM^–1 s^–1
koff (SULT1A1 [5]; [10]): 0.70 (0.05) s^–1
kon (SULT1A1 [5]; [10]): 2.0 (0.1) μM^–1 s^–1
koff (SULT1A1 [5]; [11]): 29 (1) s^–1
kon (SULT1A1 [5]; [11]): 0.96 (0.01) μM^–1 s^–1
Kd (SULT1A1 [5]; high-affinity PAPS binding site): 0.37 µM
Kd (SULT1A1 [5]; low-affinity PAPS binding site): 30 µM
PAPS binding stoichiometry at the high-affinity site (SULT1A1 [3]; SULT1A1 3.0 μM dimer (16Kd)): 1.1 ± 0.2 PAPS molecules per dimer and 1.1 ± 0.1 PAPS molecules per dimer
Kd (SULT1A1 [3]; high-affinity PAPS binding site, SULT1A1 0.05 μM dimer): 0.37 µM
difference in affinities (Kd) of the two PAPS binding sites (SULT1A1 [3]; low- vs high-affinity site): 81 fold
Kd (SULT1A1 [3]; low-affinity PAPS binding site, SULT1A1 3.0 μM dimer): 30 µM

CC/C(=C(\c1ccc(O)cc1)c1ccc(OCCN(C)C)cc1)c1ccccc1 [TAM, 4-hydroxytamoxifen]
ratio of Km for the singly and doubly occupied enzyme (SULT1A1 [6]): 23
Kd (SULT1A1 [1]; [7]): 0.67 µM
Kd (SULT1A1 [1]; [8]): 0.68 µM and 0.65 µM
stoichiometry of binding to E and E·(PAP)2 (SULT1A1 [1]; SULT1A1 10 μM dimer, PAP 0 or 0.50 mM): 2.0 ± 0.1 TAM bound per SULT1A1 dimer
